Results from ChEMBL document CHEMBL4622996, “Discovery of Vixotrigine: A Novel Use-Dependent Sodium Channel Blocker for the Treatment of Trigeminal Neuralgia” (ACS Med Chem Lett, 2020).
The source made the active and inactive calls. No cut-off for these calls is given here.

Tests used:
[1] = target: Voltage-gated inwardly rectifying potassium channel KCNH2 (Homo sapiens, UniProt Q12809); experiment: Inhibition of human ERG; details: for inhibition (INH): human
[2] = target: T1, Sodium channel protein type 3 subunit alpha (Homo sapiens, UniProt Q9NY46); experiment: Inhibition of Nav1.3 (unknown origin) expressed in HEK293 cells assessed as inhibition of sodium current incubated for 3 to 3.5 mins by electrophysiology assay; format: cell-based
In short: (§1)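 HEK293 cells stably expressing NaV1.3, grown in DMEM-F12 with 10% FBS at 37 °C, dissociated at 50–70% confluency; IonWorksHT planar patch clamp at 21–23 °C, amphotericin perforated access; intracellular K-gluconate 100, KCl 40, MgCl2 3.2, EGTA 3, HEPES 5 mM, pH 7.3.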
Target sequence in this assay (Q9NY46 whole entry): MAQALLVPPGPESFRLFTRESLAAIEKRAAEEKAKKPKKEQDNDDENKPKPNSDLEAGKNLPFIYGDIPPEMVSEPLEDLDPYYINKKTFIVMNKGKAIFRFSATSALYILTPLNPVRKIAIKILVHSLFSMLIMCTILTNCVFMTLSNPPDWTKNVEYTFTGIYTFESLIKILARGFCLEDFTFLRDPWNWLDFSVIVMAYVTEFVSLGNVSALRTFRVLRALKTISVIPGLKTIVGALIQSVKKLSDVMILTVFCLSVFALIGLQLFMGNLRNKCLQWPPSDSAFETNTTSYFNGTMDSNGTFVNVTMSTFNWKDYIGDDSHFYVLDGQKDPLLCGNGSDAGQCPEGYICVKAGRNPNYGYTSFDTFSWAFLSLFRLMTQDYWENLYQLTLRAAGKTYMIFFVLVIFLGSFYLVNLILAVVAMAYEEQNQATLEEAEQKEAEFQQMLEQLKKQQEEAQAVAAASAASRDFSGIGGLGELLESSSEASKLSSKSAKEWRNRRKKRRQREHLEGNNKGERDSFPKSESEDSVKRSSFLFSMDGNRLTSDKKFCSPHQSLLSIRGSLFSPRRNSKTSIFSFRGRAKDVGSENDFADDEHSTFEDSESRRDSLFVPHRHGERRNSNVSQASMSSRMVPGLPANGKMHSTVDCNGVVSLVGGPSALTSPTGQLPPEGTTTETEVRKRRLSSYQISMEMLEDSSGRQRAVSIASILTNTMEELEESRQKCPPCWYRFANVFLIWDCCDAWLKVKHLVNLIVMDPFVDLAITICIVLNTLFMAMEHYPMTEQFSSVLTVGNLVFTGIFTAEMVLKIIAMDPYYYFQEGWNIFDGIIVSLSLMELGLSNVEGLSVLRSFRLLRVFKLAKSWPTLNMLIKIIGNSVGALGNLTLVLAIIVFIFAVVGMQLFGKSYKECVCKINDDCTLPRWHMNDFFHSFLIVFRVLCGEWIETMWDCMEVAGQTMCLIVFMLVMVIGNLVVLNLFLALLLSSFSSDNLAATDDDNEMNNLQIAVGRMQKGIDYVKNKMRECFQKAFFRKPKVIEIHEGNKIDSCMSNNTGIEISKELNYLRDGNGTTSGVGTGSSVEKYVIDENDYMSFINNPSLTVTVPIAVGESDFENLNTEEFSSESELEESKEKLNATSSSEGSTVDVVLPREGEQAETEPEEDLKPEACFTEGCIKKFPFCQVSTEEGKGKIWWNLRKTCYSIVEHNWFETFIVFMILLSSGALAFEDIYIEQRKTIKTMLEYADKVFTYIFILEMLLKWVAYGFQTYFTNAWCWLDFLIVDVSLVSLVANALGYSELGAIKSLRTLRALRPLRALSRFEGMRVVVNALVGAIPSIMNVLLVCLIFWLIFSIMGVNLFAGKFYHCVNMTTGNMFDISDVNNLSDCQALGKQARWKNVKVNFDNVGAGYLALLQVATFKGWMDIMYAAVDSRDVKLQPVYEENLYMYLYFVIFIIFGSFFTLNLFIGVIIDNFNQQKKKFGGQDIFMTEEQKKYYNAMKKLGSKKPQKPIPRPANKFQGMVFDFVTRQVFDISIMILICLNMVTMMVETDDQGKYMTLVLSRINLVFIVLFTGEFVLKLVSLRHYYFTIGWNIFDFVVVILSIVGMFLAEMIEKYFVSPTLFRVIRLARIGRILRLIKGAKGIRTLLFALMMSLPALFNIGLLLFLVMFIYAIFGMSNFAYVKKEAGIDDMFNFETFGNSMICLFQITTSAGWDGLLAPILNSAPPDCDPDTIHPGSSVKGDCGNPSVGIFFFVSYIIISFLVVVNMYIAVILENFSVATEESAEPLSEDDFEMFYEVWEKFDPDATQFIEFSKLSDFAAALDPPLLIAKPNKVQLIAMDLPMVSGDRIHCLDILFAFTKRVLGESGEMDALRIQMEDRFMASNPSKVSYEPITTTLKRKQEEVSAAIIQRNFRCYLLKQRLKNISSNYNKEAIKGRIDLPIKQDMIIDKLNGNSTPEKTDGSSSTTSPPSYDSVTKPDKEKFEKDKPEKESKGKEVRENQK

[3] = organism: Homo sapiens; experiment: Selectivity ratio of UD15 to IC50 of Nav1.3 (unknown origin) expressed in HEK293 cells; format: cell-based
[4] = target: T1, Sodium channel protein type 3 subunit alpha; experiment: Inhibition of Nav1.3 (unknown origin) expressed in HEK293 cells assessed as 15% inhibition of sodium current incubated for 3 to 3.5 mins by electrophysiology assay; format: cell-based; in short: as §1
Target sequence in this assay (Q9NY46 whole entry, looked up): as the sequence (Q9NY46 whole entry) above

[5] = Fraction unbound in rat brain; format: ADME, tissue-based
[6] = Fraction unbound in rat plasma; format: ADME, cell-free
[7] = Oral bioavailability in rat at 3 mg/kg; format: ADME, organism-based; details: in vivo
[8] = Total blood clearance in rat blood at 0.5 mg/kg, iv; format: ADME, organism-based
[9] = Ratio of drug level in brain to blood in rat; format: ADME, tissue-based; details: read-out: Kbb
[10] = test system: Rattus norvegicus; experiment: Antinociceptive activity in rat model of chronic constriction injury-induced neuropathic pain assessed as inhibition of CCI-induced mechanical allodynia at 30 mg/kg, po BID administered 22 days post surgery and measured on day 1, 6 and 8; format: functional, organism-based
In short: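 Chronic constriction injury model of neuropathic pain. Dosed orally twice daily as the positive-control arm of a study that also tested 0.5 and 5 mg/kg oral BID groups. Dosing started during day 22. Mechanical allodynia was measured on dosing days 1, 6 and 8.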

[11] = Fraction unbound in rat blood; format: ADME, tissue-based

Voltage-gated inwardly rectifying potassium channel KCNH2, sequence (Q12809 whole entry): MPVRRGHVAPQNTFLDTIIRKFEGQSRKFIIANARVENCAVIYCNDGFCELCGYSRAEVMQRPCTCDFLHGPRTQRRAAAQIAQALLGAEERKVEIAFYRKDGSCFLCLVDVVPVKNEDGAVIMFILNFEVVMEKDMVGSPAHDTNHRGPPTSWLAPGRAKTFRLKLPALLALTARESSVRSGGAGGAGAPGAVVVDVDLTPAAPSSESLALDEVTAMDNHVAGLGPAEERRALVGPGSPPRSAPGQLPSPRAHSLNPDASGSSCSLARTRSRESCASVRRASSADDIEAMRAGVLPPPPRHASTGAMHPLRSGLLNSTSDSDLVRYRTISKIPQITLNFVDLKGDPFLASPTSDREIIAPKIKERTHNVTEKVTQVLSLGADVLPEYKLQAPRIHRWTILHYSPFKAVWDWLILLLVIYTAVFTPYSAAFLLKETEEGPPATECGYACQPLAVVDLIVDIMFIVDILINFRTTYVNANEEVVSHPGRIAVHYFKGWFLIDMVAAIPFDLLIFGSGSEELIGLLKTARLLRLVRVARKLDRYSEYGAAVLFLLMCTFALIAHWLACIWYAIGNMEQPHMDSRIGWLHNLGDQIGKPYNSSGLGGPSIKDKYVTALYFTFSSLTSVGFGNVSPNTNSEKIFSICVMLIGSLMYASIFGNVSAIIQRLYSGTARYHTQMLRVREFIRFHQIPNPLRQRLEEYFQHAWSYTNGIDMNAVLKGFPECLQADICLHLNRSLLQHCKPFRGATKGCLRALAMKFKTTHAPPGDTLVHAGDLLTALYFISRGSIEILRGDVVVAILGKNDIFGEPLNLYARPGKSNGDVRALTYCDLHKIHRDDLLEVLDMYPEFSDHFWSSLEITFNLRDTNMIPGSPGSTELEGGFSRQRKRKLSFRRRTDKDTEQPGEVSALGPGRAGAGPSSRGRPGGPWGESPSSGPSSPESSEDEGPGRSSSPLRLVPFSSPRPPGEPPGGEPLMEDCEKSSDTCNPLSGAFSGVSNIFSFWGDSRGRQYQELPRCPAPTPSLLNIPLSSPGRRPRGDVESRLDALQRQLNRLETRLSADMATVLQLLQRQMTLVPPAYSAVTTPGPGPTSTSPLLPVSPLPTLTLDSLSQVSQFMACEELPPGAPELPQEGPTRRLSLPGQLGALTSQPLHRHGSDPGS

| Compound | IC50 [1] | IC50 [2] | Selectivity ratio [3] | log(activity) [4] | further results |
| --- | --- | --- | --- | --- | --- |
| NC(=O)[C@@H]1CC[C@H](c2ccc(Oc3cccc(F)c3)cc2)N1 | 7.94 µM | 100 µM | 29 | -5.5 |  |
| N#Cc1cccc(COc2ccc([C@H]3CC[C@@H](C(N)=O)N3)cc2)c1 |  | > 63.1 µM |  | -5.2 |  |
| NC(=O)CN1CCOc2cc(OCc3ccccc3)ccc2C1 |  | > 79.4 µM |  |  |  |
| COc1cc([C@H]2CC[C@@H](C(N)=O)N2)ccc1OCc1ccccc1F | 3.98 µM | 63.1 µM | 10 | -5.2 | fraction unbound [5]: 0.033 |
| C[C@@H](C(N)=O)N1CCCC1c1ccc(OCc2ccccc2F)cc1 (single isomer, unassigned; isomer 2) [listing 1 of 2 here] |  |  | 29 | -5.9 |  |
| NC(=O)CN1Cc2ccc(OCc3ccccc3F)cc2C1 |  | > 100 µM |  |  |  |
| NC(=O)[C@@H]1CCC[C@H](c2ccc(OCc3cccc(F)c3)cc2)N1 (stereo in doubt) | 31.6 µM | 39.8 µM | 7 | -5.4 | fraction unbound [5]: 0.01; fraction unbound [6]: 0.04 |
| CN1[C@@H](c2ccc(OCc3ccccc3F)cc2)CC[C@H]1C(N)=O | 50.1 µM | > 100 µM | 2 | -4.4 |  |
| NC(=O)[C@@H]1CC[C@H](c2cccc(Oc3ccccc3)c2)N1 | 63.1 µM | > 100 µM |  | -4.7 |  |
| O=C1CN(Cc2ccc(OCc3ccccc3F)cc2)CCN1 |  | > 79.4 µM |  |  |  |
| C[C@H](NC1CCCc2cc(OCc3ccccc3F)ccc21)C(N)=O (some centres not stated) |  | 63.1 µM | 24 | -5.6 | inhibition (INH) [1]: Active |
| C[C@@H](C(N)=O)N1CCCC1c1ccc(OCc2ccccc2F)cc1 (single isomer, unassigned; isomer 2) [listing 2 of 2 here] |  | 39.8 µM |  |  |  |
| NC(=O)[C@@H]1CSC[C@H](c2ccc(OCc3cccc(F)c3)cc2)N1 (racemic) |  | > 89.1 µM |  | < -4.05 |  |
| NC(=O)[C@@H]1CC[C@H](c2ccc(OCc3cccc(F)c3)cc2)N1 | 3.16 µM | > 100 µM |  | -5.5 | fraction unbound [5]: 0.01; fraction unbound [6]: 0.033 |
| NC(=O)[C@@H]1CC[C@H](c2ccc(OCc3ccccc3)cc2)N1 | 7.94 µM | > 63.1 µM | 37 | -5.6 |  |
| C[C@@H](C(N)=O)N1CCCC1c1ccc(OCc2ccccc2F)cc1 (some centres not stated) [listing 1 of 2 here] |  | 50.1 µM |  |  | inhibition (INH) [1]: Active |
| C[C@@H](C(N)=O)N1CCCC1c1ccc(OCc2ccccc2F)cc1 (some centres not stated) [listing 2 of 2 here] |  |  | 14 | -5.5 |  |
| NC(=O)CN1CCCc2cc(OCc3ccccc3F)ccc2C1 |  | > 79.4 µM |  |  |  |
| NC(=O)[C@H]1CCC[C@@H](c2ccc(OCc3cccc(F)c3)cc2)N1 (stereo in doubt) | 3.16 µM | 39.8 µM | 11 | -5.4 |  |
| C[C@H](NC1CCOc2cc(OCc3ccccc3F)ccc21)C(N)=O (some centres not stated) |  | > 79.4 µM |  |  |  |
| NC(=O)[C@@H]1CC[C@@H](c2ccc(OCc3ccccc3F)cc2)N1 | 5.01 µM | 100 µM |  | -5.5 |  |
| NC(=O)[C@@H]1CSc2cc(OCc3ccccc3F)ccc2CN1 |  | > 100 µM |  | -4.7 |  |

| Compound | IC50 [1] | IC50 [2] | Selectivity ratio [3] | log(activity) [4] | further results |
| --- | --- | --- | --- | --- | --- |
| N#Cc1ccc(COc2ccc([C@H]3CC[C@@H](C(N)=O)N3)cc2)cc1 | 7.94 µM | > 63.1 µM |  | -5 |  |
| CNC(=O)[C@@H]1CC[C@H](c2ccc(OCc3ccccc3F)cc2)N1 | 25.1 µM | > 63.1 µM |  | -5.3 | fraction unbound [5]: 0.015 |
| N#Cc1ccccc1COc1ccc([C@H]2CC[C@@H](C(N)=O)N2)cc1 | 15.8 µM | > 63.1 µM |  | -5.3 | fraction unbound [5]: 0.063; bioavailability [7]: 39%; fraction unbound [6]: 0.12; clearance [8]: 37 mL/min/kg; Kp [9]: 0.8 |
| NC(=O)[C@@H]1CC[C@H](c2ccc(Oc3ccc(F)cc3)cc2)N1 | 5.01 µM | > 100 µM |  | -5.3 | fraction unbound [5]: 0.016; fraction unbound [6]: 0.11 |
| NC(=O)[C@H]1CC[C@H](c2ccc(OCc3ccccc3F)cc2)N1 | 6.31 µM | > 79.4 µM |  | -5.4 |  |
| NC(=O)[C@@H]1CC[C@H](c2ccc(OCc3ccc(F)cc3)cc2)N1 | 7.94 µM | > 63.1 µM |  | -5 | bioavailability [7]: 31%; clearance [8]: 91 mL/min/kg; Kp [9]: 3.5 |
| CC(C(N)=O)N1CCOc2cc(OCc3ccccc3F)ccc2C1 (configuration not stated) |  | > 63.1 µM |  | -4.6 |  |
| NC(=O)[C@@H]1CC[C@H](c2ccc(OCc3ccccc3F)cc2F)N1 | 12.6 µM | > 100 µM | 42 | -5.6 | fraction unbound [5]: 0.009 |
| NCC1(CC(=O)O)CCCCC1 |  |  |  |  | Activity [10]: Active |
| NC(=O)CNC1CCc2cc(OCc3ccccc3F)ccc21 (configuration not stated) |  | 31.6 µM | 1.3 | -5.5 | inhibition (INH) [1]: Active |
| C[C@@H](Oc1ccc([C@H]2CC[C@@H](C(N)=O)N2)cc1)c1ccccc1 | 3.98 µM | 31.6 µM | 9 | -5.5 |  |
| NC(=O)[C@@H]1CC[C@H](c2ccc(Oc3ccccc3)cc2)N1 | 12.6 µM | 100 µM | 31 | -5.4 | bioavailability [7]: 25%; clearance [8]: 40 mL/min/kg; Kp [9]: 4.8 |
| NC(=O)C1Cc2cc(OCc3ccccc3F)ccc2CN1 (configuration not stated) |  | 20 µM | 1.3 | -4.8 |  |
| N#Cc1cc([C@H]2CC[C@@H](C(N)=O)N2)ccc1OCc1ccccc1F |  | > 50.1 µM |  | -4.8 |  |
| NC(=O)C1CCC(c2ccc(OCc3ccccc3F)cc2)N1 (configuration not stated) |  | 63.1 to 100 µM |  | -5.4 |  |
| NC(=O)[C@@H]1CCCN1Cc1ccc(OCc2ccccc2F)cc1 |  | 79.4 µM | 64 | -5.8 | inhibition (INH) [1]: Active |
| NC(=O)[C@H]1CC[C@@H](c2ccc(OCc3ccccc3F)cc2)N1 | 10 µM | 63.1 µM |  | -5.4 |  |
| C[C@@H](C(N)=O)N1CCc2cc(OCc3ccccc3F)ccc2C1 |  | > 79.4 µM |  |  |  |
| N#Cc1ccccc1Oc1ccc([C@H]2CC[C@@H](C(N)=O)N2)cc1 | 3.98 µM | > 100 µM |  | -4.6 | fraction unbound [11]: 0.12; fraction unbound [5]: 0.076 |
| NC(=O)[C@@H]1CC[C@H](c2ccc(OCc3ccccc3F)cn2)N1 | 15.8 µM | 63.1 µM | 6 | -4.8 |  |
| O=C1NCCC1NCc1ccc(OCc2ccccc2F)cc1 (configuration not stated) |  | 126 µM | 8 | -4.8 |  |
| NC(=O)CNCc1ccc(OCc2ccccc2F)cc1 |  | 50.1 µM | 11 | -5.4 |  |
